Laboratory results reported in ChEMBL document CHEMBL2157993, “Urea-based inhibitors of Trypanosoma brucei methionyl-tRNA synthetase: selectivity and in vivo characterization” (J Med Chem, 2012).
pEC50, pIC50: −log10 of the molar value.

Assays:
Trypanosoma brucei [1] = experiment: Binding affinity to Trypanosoma brucei MetRS at 100 uM by thermal shift assay
In short: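 Thermal shift (ΔTm) read-out with T. brucei MetRS at 0.4 mg/ml and 5% DMSO; otherwise per an earlier protocol. The test agent was at the single concentration in the curator's line. Repeated three times independently.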

[2] = Cytotoxicity against human CRL8155 cells incubated for 48 hrs by alamar blue assay; assay type: cell-based; conditions: CRL8155, 48 h
In short: (§1)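 […] cells in RPMI or HepG2 cells in DMEM/F-12, each with 10% serum, seeded at 5×10^3 per well. Exposed to serial compound dilutions for 48 h.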

[3] = Inhibition of Trypanosoma brucei MetRS aminoacylation activity assessed as reduction in [3H]methionine incorporation into Escherichia coli tRNA pre-incubated for 15 mins before tRNA addition and measured after 120 mins by scintillation counting
In short: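 Recombinant enzyme at 10 nM, preincubated 15 min with 12-point two-fold inhibitor dilutions in 25 mM HEPES pH 7.9, 10 mM MgCl2, 50 mM KCl, spermine, BSA, DTT, 1% DMSO and pyrophosphatase. Reaction started with 400 μg/mL E. coli tRNA, 0.1 mM ATP and 250 nM [3H]methionine, run 120 min at room temperature. TCA-precipitated and filtered for scintillation counting. Quadruplicate, with IC50 by sigmoidal fit.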

[4] = biological target: ATP-dependent translocase ABCB1 (Homo sapiens, UniProt P08183); experiment: Binding affinity to MDR1 expressed in MDCK2 cells assessed as absorptive quotient at 3 uM in absence of 2 uM by mass spectroscopy; assay type: ADME, cell-based; conditions: dog, mdck-ii
Sequence of ATP-dependent translocase ABCB1 (P08183 whole entry): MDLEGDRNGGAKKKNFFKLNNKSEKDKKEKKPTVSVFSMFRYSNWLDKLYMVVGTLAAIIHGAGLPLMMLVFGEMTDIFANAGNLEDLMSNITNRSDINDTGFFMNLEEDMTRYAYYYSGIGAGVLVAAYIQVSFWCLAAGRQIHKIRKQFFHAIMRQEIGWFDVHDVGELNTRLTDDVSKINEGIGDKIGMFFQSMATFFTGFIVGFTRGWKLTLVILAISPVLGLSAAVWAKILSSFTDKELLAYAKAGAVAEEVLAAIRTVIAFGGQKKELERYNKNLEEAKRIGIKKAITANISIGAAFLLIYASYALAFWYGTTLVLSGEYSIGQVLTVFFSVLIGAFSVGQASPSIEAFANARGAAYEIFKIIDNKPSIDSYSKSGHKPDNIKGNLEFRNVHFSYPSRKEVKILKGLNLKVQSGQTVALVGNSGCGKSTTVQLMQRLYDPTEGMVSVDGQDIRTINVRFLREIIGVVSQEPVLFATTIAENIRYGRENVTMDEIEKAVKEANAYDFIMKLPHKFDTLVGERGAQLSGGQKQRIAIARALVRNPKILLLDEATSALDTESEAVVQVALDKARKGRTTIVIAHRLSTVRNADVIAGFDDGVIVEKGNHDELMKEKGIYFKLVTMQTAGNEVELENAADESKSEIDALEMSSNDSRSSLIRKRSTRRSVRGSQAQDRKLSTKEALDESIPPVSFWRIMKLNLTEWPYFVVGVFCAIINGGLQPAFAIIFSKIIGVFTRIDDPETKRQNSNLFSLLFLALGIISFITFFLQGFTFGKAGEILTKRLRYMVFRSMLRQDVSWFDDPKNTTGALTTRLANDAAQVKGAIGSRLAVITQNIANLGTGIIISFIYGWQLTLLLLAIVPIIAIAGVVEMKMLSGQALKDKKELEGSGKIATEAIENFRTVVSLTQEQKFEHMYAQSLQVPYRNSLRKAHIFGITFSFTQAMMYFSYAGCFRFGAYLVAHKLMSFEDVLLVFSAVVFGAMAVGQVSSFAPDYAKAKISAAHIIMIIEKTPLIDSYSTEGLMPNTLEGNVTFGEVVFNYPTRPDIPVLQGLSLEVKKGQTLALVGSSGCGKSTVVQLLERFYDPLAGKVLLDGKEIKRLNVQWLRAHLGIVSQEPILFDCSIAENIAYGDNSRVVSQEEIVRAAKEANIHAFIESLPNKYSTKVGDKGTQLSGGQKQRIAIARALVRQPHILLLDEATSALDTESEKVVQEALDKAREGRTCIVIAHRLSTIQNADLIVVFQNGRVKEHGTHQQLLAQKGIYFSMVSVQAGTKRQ
In short: (§2)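 Monolayers preincubated about 30 min with or without 2 μM elacridar, then given compound at 3 μM final (apical). After 60 min shaking, both chambers were sampled for MS. Integrity checked by Lucifer Yellow and TEER. Triplicate. Papp(A-B) and AQ calculated.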

[5] = Permeability across MDCK2-MDR1 cells expressing MDR1 at 3 uM in absence of 2 uM P-gp inhibitor Elacridal by mass spectroscopy; assay type: ADME, cell-based, Canis lupus familiaris; conditions: dog, mdck-ii
In short: as §2, with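 “MDR1-MDCKII cells seeded on Transwell inserts and assayed 3 days later at 37°C in HBSS with glucose and HEPES. Monolayers” for “Monolayers”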

[6] = test system: Trypanosoma brucei brucei; experiment: Growth inhibition of Trypanosoma brucei brucei 427 blood stream forms after 48 hrs by alamar blue assay; assay type: functional, organism-based; conditions: Trypanosoma brucei, 427, 48 h
In short: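 Strain 427 bloodstream forms cultured in HMI-9 with 10% FBS at 37°C, 5% CO2. Triplicate wells seeded at 5×10^4 trypomastigotes with serial compound dilutions from 20 mM DMSO stocks. AlamarBlue read-out at 48 h, with pentamidine as the positive control.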

[7] = Selectivity ratio of IC50 for human MetRS to IC50 for Trypanosoma brucei MetRS
In short: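 Ratio of the human mitochondrial MetRS IC50 to the T. brucei MetRS IC50, each from a [3H]methionine aminoacylation assay.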

Trypanosoma brucei [8] = experiment: Inhibition of protein synthesis in Trypanosoma brucei assessed as reduction in [3H]L-histidine incorporation into proteins incubated for 4 hrs by scintillation counting; assay type: functional, organism-based
HepG2 = experiment: Cytotoxicity against human HepG2 cells incubated for 48 hrs by alamar blue assay; assay type: cell-based; conditions: HepG2, 48 h; in short: as §1

Work on `O=C(NCCCNCc1ccc(Cl)cc1)Nc1ccccc1` yielded a ΔTm (Trypanosoma brucei [1]) of 2.5 °C.
Work on `COc1cc(Cl)cc(CNCCCNC(=O)Nc2ccccc2)c1` yielded a ΔTm (Trypanosoma brucei [1]) of 7.7 °C, a pEC50 [2] of 4.70 and a pIC50 [3] of 7.35. The AQ [4] was 0.49, the Papp [5] was 73 nm/s and the pEC50 [6] was 6.48. The Ratio IC50 [7] was 186.
With `C[C@@H]1C[C@@H]([C@H](O)CC2CC(=O)NC(=O)C2)C(=O)[C@@H](C)C1` the inhibition (Trypanosoma brucei [8]) was “Dose-dependent effect”.
`Nc1ccccc1NC(=O)NCCCNCc1cc(Cl)cc(Cl)c1` showed a ΔTm (Trypanosoma brucei [1]) of 4.7 °C.
Compound `O=C(NCCCNCc1ccccc1Cl)Nc1ccccc1` has a ΔTm (Trypanosoma brucei [1]) of 1.9 °C.
With `COc1ccc(CNCCCNC(=O)Nc2ccccc2)cc1` the ΔTm (Trypanosoma brucei [1]) was 1.1 °C.
Compound `CCOc1cccc(CNCCCNC(=O)Nc2ccccc2)c1` has a ΔTm (Trypanosoma brucei [1]) of 2.7 °C.
Compound `O=C(NCCCNCc1cc(Cl)cc(Cl)c1)Nc1ccccc1O` has a ΔTm (Trypanosoma brucei [1]) of 8.4 °C, a pIC50 [3] of 7.41 and a pEC50 [6] of 6.68. It also gave a Ratio IC50 [7] of 95 and a pEC50 (HepG2) of under 4.70.
Work on `CC(C)NCC(O)COc1cccc2ccccc12` (stereo unspecified) [PROPRANOLOL] yielded an AQ [4] of under 0.5.
Work on `O=C(NCCCNCc1cc(Cl)cc(Cl)c1)Nc1cccnc1` yielded a ΔTm (Trypanosoma brucei [1]) of 7.1 °C.
For `N=C(NCCCNCc1cc(Cl)cc(Cl)c1)Nc1ccccc1`, the ΔTm (Trypanosoma brucei [1]) was 4.5 °C.
In the case of `O=C(NCCCNCc1cc(Cl)cc(Cl)c1)Nc1ccccn1`, the ΔTm (Trypanosoma brucei [1]) was 4.5 °C.
For `O=C(NCCCNCc1cc(Cl)cc(Cl)c1)Nc1cccc(F)c1`, the ΔTm (Trypanosoma brucei [1]) was 7.7 °C, the pIC50 [3] was 6.96 and the pEC50 [6] was 6.12. The Ratio IC50 [7] was 39 and the pEC50 (HepG2) was 4.75.
`O=C(NCCCNCc1cc(Cl)cc(Cl)c1)Nc1ccc(Cl)cc1` showed a ΔTm (Trypanosoma brucei [1]) of 5.7 °C.
With `O=C(NCCCNCc1cc(Cl)cc(Cl)c1)Nc1cccc(Cl)c1` the ΔTm (Trypanosoma brucei [1]) was 5.2 °C.
`O=C(NCCCNCc1cc(Cl)cc(Cl)c1)Nc1ccc(F)cc1` gave a ΔTm (Trypanosoma brucei [1]) of 6.3 °C.
In the case of `CCOc1ccccc1CNCCCNC(=O)Nc1ccccc1`, the ΔTm (Trypanosoma brucei [1]) was 1.1 °C.
